The source made the active and inactive calls. The rule behind the calls is not given here.
Legend:
Rattus norvegicus = species on record: Rattus norvegicus; assay: Inhibition of rat air pouch sPLA2 at 10 uM
Summary of the method: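 sPLA2 source was exudate supernatant from zymosan-injected rat air pouch. Preincubated 5 min at 37 °C with compound or vehicle, then 15 min with autoclaved [3H]oleate-labelled E. coli CECT 101 membranes. Stopped with ice-cold BSA (0.07% w/v final). Released radioactivity in the supernatant counted by scintillation. Mean ± SEM, n = 6.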

RAW264.7 = assay: Inhibition of cPLA2 in mouse RAW264.7 cells; assay type: cell-based
Summary of the method: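 Enzyme was the cytosolic fraction of murine RAW 264.7 cells. Substrate was 1-palmitoyl-2-[14C]arachidonyl-phosphatidylcholine. Compound in methanol (<1% final) added before the enzyme, then 60 min at 37 °C. Stopped with isopropanol-heptane-0.5 M H2SO4 (10:5:1). Released arachidonate in the heptane phase was cleaned on silica gel and counted.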

Homo sapiens = species on record: Homo sapiens; assay: Inhibition of human synovial sPLA2 at 10 uM
Summary of the method: (§1)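 Purified enzyme (Naja naja venom, porcine pancreatic, or human recombinant synovial) in 100 mM Tris-HCl, 1 mM CaCl2, pH 7.5, preincubated 5 min at 37 °C with compound or vehicle. Then incubated 15 min with autoclaved E. coli CECT 101 membranes labelled with [3H]oleic acid. Stopped with ice-cold BSA (0.07% w/v final). Supernatant radioactivity counted after centrifugation. Mean ± SEM, n = 6.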

[1] = Cytotoxicity against human neutrophils up to 10 uM by MTT assay; assay type: cell-based; conditions: neutrophil
Summary of the method: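 Viability of human neutrophils assessed by mitochondrial reduction of MTT to formazan.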

Apis mellifera = assay: Inhibition of bee venom sPLA2 at 10 uM
Summary of the method: (§2)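 Radiometric sPLA2 assay on E. coli CECT 101 membranes labelled by growth for 6–8 h at 37 °C with [3H]oleic acid, then autoclaved. Bee venom or human recombinant synovial enzyme in 100 mM Tris-HCl, 1 mM CaCl2, pH 7.5. Enzyme preincubated 5 min at 37 °C with compound or vehicle, then 15 min with membranes. Stopped with ice-cold BSA and centrifuged. Supernatant radioactivity counted by scintillation. IC50 from at least four concentrations (n = 6). Mean ± SEM.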

Sus scrofa = species on record: Sus scrofa; assay: Inhibition of pig pancreas sPLA2 at 10 uM; summary of the method: as §1
Naja naja = assay: Inhibition of Naja naja sPLA2 at 10 uM; summary of the method: as §1
[2] = Inhibition of human synovial sPLA2; summary of the method: as §2
[3] = Inhibition of bee venom sPLA2; set-up: species or system Apis mellifera; summary of the method: as §2

Row | SMILES | inhibition (Rattus norvegicus) [%] | Activity (RAW264.7) | inhibition (Homo sapiens) [%] | Activity [1] | inhibition (Apis mellifera) [%] | inhibition (Sus scrofa) [%] | inhibition (Naja naja) [%] | IC50 [2] [µM] | IC50 [3] [µM]
1 | CC(=O)OC[C@@]1(C)CCC[C@@]2(C)C1CC[C@@]1(C)c3cc[n+](CC(=O)O)cc3CCC21 (some centres not stated) [SPONGIDINE B] | 17.9 | inactive | 34.6 | Not Active | 32.2 | 14.2 | 0.4 | – | –
2 | CC1(C)CCC[C@@]2(C)C1CC[C@@]1(C)c3cc[n+](CC(=O)O)cc3CCC21.[Cl-] (some centres not stated) [SPONGIDINE A] | 17.1 | inactive | 40.1 | Not Active | 33.1 | 18 | 0.5 | – | –
3 | CC1(C)CCC[C@@]2(C)C1CC[C@@]1(C)c3cc[n+](CCS(=O)(=O)O)cc3CCC21 (some centres not stated) [SPONGIDINE D] | 19.6 | inactive | 48.2 | Not Active | 37.6 | 7.6 | 0 | – | –
4 | CC1=C(CC/C(C)=C/CCC2=CC[C@H](C3=CC(=O)OC3O)O[C@@H]2O)C(C)(C)CCC1 (some centres not stated) [MANOLIDE] | 38.4 | – | 93.2 | – | 62.5 | 32.3 | – | 3.9 | 7.5
5 | C[C@]1(CO)CCC[C@]2(C)[C@H]3CC[C@@H]4C(O)O[C@@H](C5=CC(=O)OC5O)C[C@H]4[C@]3(C)CC[C@H]12 (some centres not stated) [PETROSASPONGIOLIDE P] | 25.6 | – | 87.2 | Not Active | 5.4 | 19.5 | 8.7 | 5.8 | –
6 | C[C@]1(CO)CCC[C@]2(C)[C@H]3CC[C@@H]4C=C(CC(=O)O)C(=O)C[C@H]4[C@]3(C)CC[C@H]12 [PETROSASPONGIOLIDE K] | 18.8 | – | 34.4 | Not Active | 37.1 | 14.3 | 1.3 | – | –
7 | CC1(C)CCC[C@@]2(C)C1CC[C@@]1(C)c3cc(CCC(=O)O)[n+](CC(=O)O)cc3CCC21.[Cl-] (some centres not stated) [SPONGIDINE C] | 30.9 | inactive | 40.4 | Not Active | 36.2 | 9.1 | 3.1 | – | –

Reference: ChEMBL document CHEMBL1155688, “New pyridinium alkaloids from a marine sponge of the genus Spongia with a human phospholipase A(2) inhibitor profile” (J Nat Prod, 2000)
